Several values for one entry are separate records, joined by “and”; a condition that tells them apart may be missing. Equal entries are not always repeated. Activity calls are given as the source filed them. The calls are words filed in the database; no cut-off is given here.
Experiments:
[1] = In vitro antimalarial activity against chloroquine-sensitive NF54 strain of Plasmodium falciparum; format: functional
Method in brief: (§1)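 Run in quadruplicate with fitted concentration-response curves (R2 ≥0.985). Artemisinin was run as a concurrent control.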

Mus musculus [2] = assay: In vivo antimalarial activity in mice (Mus musculus) against chloroquine-sensitive Plasmodium berghei N after subcutaneous administration; format: functional
Mus musculus [3] = assay: In vivo antimalarial activity in mice (Mus musculus) against chloroquine-sensitive Plasmodium berghei N after oral administration; format: functional
Mus musculus [4] = species: Mus musculus; assay: Dose at which all the mice (from 4 groups) demonstarted 100% survival and normal expected body weight gain after injecting with compound for 14 days; format: functional
Method in brief: (§2)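 Male CD-1/ICR mice in groups of at least 4, given a single intramuscular injection into rear-limb muscle (at most 0.05 mL per site). Test articles were dissolved or suspended at 5% in sesame oil; a vehicle group was included. Doses ranged from 85 to about 400 mg/kg. Survival and body weight gain were followed for 14 days.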

Mus musculus [5] = assay: In vivo antimalarial activity in mice (Mus musculus) against chloroquine-resistant Plasmodium yoelii species. NS after subcutaneous administration; format: functional
Mus musculus [6] = assay: In vivo antimalarial activity in mice (Mus musculus) against chloroquine-resistant Plasmodium yoelii species. NS after subcutaneous administration; NA means Inactive at 30 mg/kg/day; format: functional, organism-based
[7] = In vitro antimalarial activity against chloroquine-sensitive NF54 strain of Plasmodium falciparum (Experiment 1); format: functional; method in brief: as §1
[8] = In vitro antimalarial activity against chloroquine-sensitive NF54 strain of Plasmodium falciparum (Experiment 2); format: functional; method in brief: as §1
Mus musculus [9] = species: Mus musculus; assay: Dose at which two mice demonstarted 100% survival and normal expected body weight gain after injecting with compound for 14 days; format: functional; method in brief: as §2
Mus musculus [10] = assay: Number of mice survived in a group of 18 mice after injecting single intraperitoneal dose of 1000 mg/kg (single dose of 250 mg/kg did not cause mice mortality); format: functional
Method in brief: (§3)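 Male CD-1 mice in groups of 18 received a single intraperitoneal dose (250, 500 or 1000 mg/kg) of the reference. Survival was scored. Clinical signs such as ruffled fur, hypoactivity and hunched posture were also recorded.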

Mus musculus [11] = assay: Number of mice survived in a group of 18 mice after injecting single intraperitoneal dose of 500 mg/kg (single dose of 250 mg/kg did not cause mice mortality); format: functional; method in brief: as §3

CC(=O)OC1(C)CCC2CC1OO[C@]2(C)CS(=O)(=O)c1ccccc1 (stereo in doubt; 45a)
IC50 [1]: 20 nM

CC1(O)CCC2CC1OO[C@]2(C)CS(=O)(=O)c1ccc(F)cc1 (stereo not given in full)
IC50 [1]: 52 nM

CC(C)=CCOC1(C)CCC2CC1OO[C@@]2(C)CS(=O)(=O)c1ccccc1 (stereo not given in full)
IC50 [1]: 35 nM

CC1(O)CCC2CC1OO[C@]2(C)CS(=O)(=O)c1ccccc1 (stereo in doubt; 26a)
IC50 [1]: 120 nM

CC1(OC(=O)C(=O)N(Cc2ccccc2)Cc2ccccc2)CCC2CC1OO[C@]2(C)CS(=O)(=O)c1ccccc1 (stereo not given in full)
IC50 [1]: 81 nM

CC1(OCc2ccccc2)CCC2CC1OO[C@]2(C)CS(=O)(=O)c1ccccc1 (stereo not given in full)
ED50 (Mus musculus [2]): 0.43 mg kg-1 5day-1 | ED90 (Mus musculus [2]): 1.3 mg kg-1 5day-1 | IC50 [1]: 9.4 nM | ED50 (Mus musculus [3]): 4.2 mg kg-1 5day-1 | ED90 (Mus musculus [3]): 23.5 mg kg-1 5day-1 | Dose (Mus musculus [4]): 380 mg/kg | ED50 (Mus musculus [5]): 1 mg kg-1 5day-1 | ED90 (Mus musculus [5]): 3.1 mg kg-1 5day-1

CC1(O)CCC2CC1OO[C@@]2(C)CS(=O)(=O)c1ccccc1 (stereo in doubt; 26b)
IC50 [1]: 95 nM

CC1(OC(=O)C(=O)N(Cc2ccccc2)Cc2ccccc2)CCC2CC1OO[C@@]2(C)CS(=O)(=O)c1ccccc1 (stereo not given in full)
IC50 [1]: 21 nM

CC1(O)CCC2CC1OO[C@@]2(C)CS(=O)(=O)c1ccc(F)cc1 (stereo not given in full)
IC50 [1]: 49 nM

CC1(O)CCC2CC1OO[C@@]2(C)CS(=O)(=O)c1ccccc1 (stereo in doubt; 23a) [listing 1 of 2 here]
NA (Mus musculus [6]): Inactive at 30 mg/kg/day

CC(=O)OC1(C)CCC2CC1OO[C@@]2(C)CS(=O)(=O)c1ccccc1 (stereo in doubt; 45b)
IC50 [1]: 18 nM

C[C@@H]1CC[C@H]2[C@@H](C)C(=O)O[C@@H]3O[C@@]4(C)CC[C@@H]1[C@]32OO4 [ARTEMISININ]
ED50 (Mus musculus [2]): 0.95 mg kg-1 5day-1 | ED90 (Mus musculus [2]): 2.5 mg kg-1 5day-1 | IC50 [7]: 8.7 nM | ED50 (Mus musculus [3]): 5 mg kg-1 5day-1 | ED90 (Mus musculus [3]): 14 mg kg-1 5day-1 | IC50 [8]: 8.9 nM | ED50 (Mus musculus [5]): 5.8 mg kg-1 5day-1 | ED90 (Mus musculus [5]): 10 mg kg-1 5day-1

CC1(O)CCC2CC1OO[C@@]2(C)CS(=O)(=O)c1ccccc1 (stereo in doubt; 23a) [listing 2 of 2 here]
ED50 (Mus musculus [2]): >30 mg kg-1 5day-1 | ED90 (Mus musculus [2]): >30 mg kg-1 5day-1 | IC50 [1]: 55 nM

CC1(O)CCC2CC1OO[C@]2(C)CSC(c1ccccc1)(c1ccccc1)c1ccccc1 (stereo not given in full)
IC50 [1]: 72 nM

CC(=O)OC1(C)CCC2CC1OO[C@]2(C)C[S+]([O-])c1ccccc1 (stereo not given in full)
IC50 [1]: 40 nM and 14 nM

CC1(OC/C=C/c2ccccc2)CCC2CC1OO[C@@]2(C)CS(=O)(=O)c1ccccc1 (stereo not given in full)
IC50 [1]: 32 nM

CC(=O)OC1(C)CCC2CC1OO[C@]2(C)CS(=O)(=O)c1ccccc1 (stereo in doubt; 45c)
IC50 [1]: 270 nM

CC1(O)C2CC(C[C@H]1OC(=O)c1ccccc1)[C@@](C)(CS(=O)(=O)c1ccccc1)OO2 (stereo not given in full)
IC50 [1]: 815 nM

CCO[C@H]1O[C@@H]2O[C@@]3(C)CC[C@H]4[C@H](C)CC[C@@H]([C@H]1C)[C@@]24OO3 [ARTEMOTIL]
ED50 (Mus musculus [2]): 0.9 mg kg-1 5day-1 | ED90 (Mus musculus [2]): 1.4 mg kg-1 5day-1 | Dose (Mus musculus [9]): 360 mg/kg

CCOC(=O)C(=O)OC1(C)CCC2CC1OO[C@@]2(C)CS(=O)(=O)c1ccccc1 (stereo not given in full)
IC50 [1]: 170 nM

CCCCS(=O)(=O)C[C@@]1(C)OOC2CC1CC(OC(=O)c1ccccc1)C2(C)O (stereo not given in full)
IC50 [1]: 500 nM

C[C@@H]1C(=O)C[C@H]2C[C@@H]1OO[C@@]2(C)/C=C\c1ccc(C(F)(F)F)cc1C(F)(F)F [ARTEFLENE]
ED50 (Mus musculus [2]): 2.7 mg kg-1 5day-1 | ED90 (Mus musculus [2]): 3.9 mg kg-1 5day-1 | IC50 [1]: 71 nM | ED50 (Mus musculus [3]): 10.4 mg kg-1 5day-1 | ED90 (Mus musculus [3]): 18 mg kg-1 5day-1

COC(=O)CS(=O)(=O)C[C@]1(C)OOC2CC1CCC2(C)O (stereo not given in full)
IC50 [1]: > 2500 nM

C=C1CCC2CC1OO[C@@]2(C)CS(=O)(=O)c1ccccc1 (stereo not given in full)
IC50 [1]: < 3220 nM

CC(=O)CC(=O)OC1(C)CCC2CC1OO[C@]2(C)CS(=O)(=O)c1ccccc1 (stereo not given in full)
IC50 [1]: 73 nM

CC(=O)OC1(C)CCC2CC1OO[C@@]2(C)CS(=O)(=O)c1ccccc1 (stereo in doubt; 45d)
IC50 [1]: 220 nM

CCOC(=O)C(=O)OC1(C)CCC2CC1OO[C@]2(C)CS(=O)(=O)c1ccccc1 (stereo not given in full)
IC50 [1]: 140 nM

COc1ccc(COC2(C)CCC3CC2OO[C@@]3(C)CS(=O)(=O)c2ccccc2)cc1 (stereo not given in full)
ED50 (Mus musculus [2]): 1.3 mg kg-1 5day-1 | ED90 (Mus musculus [2]): 2.3 mg kg-1 5day-1 | IC50 [1]: 14 nM | ED50 (Mus musculus [5]): 4.8 mg kg-1 5day-1 | ED90 (Mus musculus [5]): 8.3 mg kg-1 5day-1

CC1(O)CCC2CC1OO[C@@]2(C)C[S+]([O-])c1ccccc1 (stereo not given in full)
IC50 [1]: 150 nM

CC1(O)CCC2CC1OO[C@]2(C)C[S+]([O-])c1ccccc1 (stereo not given in full)
IC50 [1]: 820 nM

CC(=O)OC1(C)CCC2CC1OO[C@@]2(C)CS(=O)(=O)c1ccccc1 (stereo in doubt; 39a)
ED50 (Mus musculus [2]): 3.7 mg kg-1 5day-1 | ED90 (Mus musculus [2]): 7.3 mg kg-1 5day-1 | IC50 [1]: 17 nM | ED50 (Mus musculus [5]): 12.5 mg kg-1 5day-1 | ED90 (Mus musculus [5]): 28 mg kg-1 5day-1

CC1(O)CCC2CC1OO[C@]2(C)CS(=O)(=O)c1ccccc1 (stereo in doubt; 23b)
IC50 [1]: 89 nM

CC1(O)C2CC(CC1OC(=O)c1ccccc1)[C@](C)(CS(=O)(=O)c1ccccc1)OO2 (stereo not given in full)
IC50 [1]: > 2500 nM

CC(=O)OC1(C)CCC2CC1OO[C@@]2(C)C[S+]([O-])c1ccccc1 (stereo not given in full)
IC50 [1]: 62 nM and 54 nM

CC(=O)CC(=O)OC1(C)CCC2CC1OO[C@@]2(C)CS(=O)(=O)c1ccccc1 (stereo not given in full)
IC50 [1]: 46 nM

C[C@@]12OC1CC1CC2OO[C@@]1(C)CS(=O)(=O)c1ccccc1 (stereo not given in full)
IC50 [1]: 92 nM

CC1(O)CCC2CC1OO[C@@]2(C)CSC(c1ccccc1)(c1ccccc1)c1ccccc1 (stereo not given in full)
IC50 [1]: 150 nM

CC1CCC2CC1OO[C@@]2(C)CS(=O)(=O)c1ccccc1 (stereo not given in full)
IC50 [1]: 17 nM

CC1(O)C2CC(C[C@H]1OC(=O)c1ccccc1)[C@](C)(CS(=O)(=O)c1ccccc1)OO2 (stereo not given in full)
IC50 [1]: 2500 nM

CC1=CCC2CC1OO[C@@]2(C)CS(=O)(=O)c1ccccc1 (stereo not given in full)
IC50 [1]: 360 nM

CC1=CCC2CC1OO[C@@]2(C)CSc1ccccc1 (stereo not given in full)
IC50 [1]: 940 nM

CCN(CC)CCCC(C)Nc1ccnc2cc(Cl)ccc12 (stereo not given) [CHLOROQUINE]
ED50 (Mus musculus [2]): 1 mg kg-1 5day-1 | ED90 (Mus musculus [2]): 1.2 mg kg-1 5day-1 | ED50 (Mus musculus [3]): 1.9 mg kg-1 5day-1 | ED90 (Mus musculus [3]): 2.3 mg kg-1 5day-1 | ED50 (Mus musculus [5]): 2.4 mg kg-1 5day-1 | ED90 (Mus musculus [5]): 56 mg kg-1 5day-1

COC(=O)CS(=O)(=O)C[C@@]1(C)OOC2CC1CCC2(C)O (stereo not given in full)
IC50 [1]: > 2500 nM

CO[C@H]1O[C@@H]2O[C@@]3(C)CC[C@H]4[C@H](C)CC[C@@H]([C@H]1C)[C@@]24OO3 [ARTEMETHER]
ED50 (Mus musculus [2]): 0.5 mg kg-1 5day-1 | ED90 (Mus musculus [2]): 1.1 mg kg-1 5day-1 | ED50 (Mus musculus [3]): 3.1 mg kg-1 5day-1 | ED90 (Mus musculus [3]): 5 mg kg-1 5day-1 | No. of mice survived (Mus musculus [10]): 4 | No. of mice survived (Mus musculus [11]): 10

C[C@@H]1[C@H](OCc2ccc(C(=O)O)cc2)O[C@@H]2O[C@@]3(C)CC[C@@H]4[C@@H](C)CC[C@@H]1[C@]24OO3 [ARTELINIC ACID]
ED50 (Mus musculus [2]): 6.6 mg kg-1 5day-1 | ED90 (Mus musculus [2]): 14 mg kg-1 5day-1

CC1CCC2CC1OO[C@]2(C)CS(=O)(=O)c1ccccc1 (stereo not given in full)
IC50 [1]: 24 nM

CC(=O)OC1(C)CCC2CC1OO[C@]2(C)CS(=O)(=O)c1ccccc1 (stereo in doubt; 39b)
IC50 [1]: 17 nM

CC1(O)C2CC(C[C@H]1O)[C@@](C)(CS(=O)(=O)c1ccccc1)OO2 (stereo not given in full)
IC50 [1]: > 2500 nM

CC1(OCc2ccccc2)CCC2CC1OO[C@@]2(C)CS(=O)(=O)c1ccccc1 (stereo not given in full)
ED50 (Mus musculus [2]): 0.8 mg kg-1 5day-1 | ED90 (Mus musculus [2]): 1.7 mg kg-1 5day-1 | IC50 [1]: 6.5 nM | ED50 (Mus musculus [3]): 10.5 mg kg-1 5day-1 | ED90 (Mus musculus [3]): 115 mg kg-1 5day-1 | Dose (Mus musculus [4]): 380 mg/kg | ED50 (Mus musculus [5]): 1.3 mg kg-1 5day-1 | ED90 (Mus musculus [5]): 3.8 mg kg-1 5day-1

CC1(OC(=O)COc2ccccc2)CCC2CC1OO[C@@]2(C)CS(=O)(=O)c1ccccc1 (stereo not given in full)
IC50 [1]: 37 nM

CC1(O)C2CC(CC1OC(=O)c1ccccc1)[C@@](C)(CS(=O)(=O)c1ccccc1)OO2 (stereo not given in full)
IC50 [1]: 170 nM

CCCCS(=O)(=O)C[C@]1(C)OOC2CC1CC(OC(=O)c1ccccc1)C2(C)O (stereo not given in full)
IC50 [1]: 2500 nM
